ChEMBL document CHEMBL1153580, “Synthesis and pharmacological investigation of 3-(substituted 1-phenylethanone)-4-(substituted phenyl)-1, 2, 3, 4-tetrahydropyrimidine-5-carboxylates” (Eur J Med Chem, 2009)

Legend:
Rattus norvegicus [1] = assay: Antihypertensive activity in Norwegian albino rat assessed as inhibition of DOCA salt-induced systolic blood pressure at 10 mg/kg, po after 15 mins by non-invasive tail-cuff method; assay type: functional; settings: Artery, 0.25 h
Rattus norvegicus [2] = assay: Antiinflammatory activity in Norwegian albino rat assessed as inhibition of carrageenan-induced paw edema at 100 mg/kg, po after administered 60 mins prior to carrageenan-challenge measured after 1 hr; assay type: functional
How it was run: (§1)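 Compound given orally as 100 mg/kg suspension in 0.5% CMC. 60 min later, carrageenan injected sub-plantar into the left hind paw. Paw volume measured within 30 s of injection, then at 1–5 h. % inhibition = [1−(Dt/Dc)]×100, where Dt and Dc are mean relative paw-volume changes in test and control. ANOVA.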

Rattus norvegicus [3] = assay: Gastrointestinal toxicity in albino rat assessed as ulcerogenic index at 50 mg/kg, po; assay type: organism-based; parameters: dose 50 mg/kg, route oral; settings: in vivo
How it was run: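 Albino rats (150–200 g), six per group, food but not water withheld 24 h. Compound given p.o. at 50 mg/kg; controls received 1% methyl cellulose. Rats fed 17 h, then killed; stomach opened along greater curvature and examined under 4× magnifier. Lesions scored as large (>2 mm), small (1–2 mm) or punctiform (<1 mm). Severity index = treated mean score minus control mean score.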

Rattus norvegicus [4] = assay: Antihypertensive activity in Norwegian albino rat assessed as inhibition of DOCA salt-induced systolic blood pressure at 10 mg/kg, po after 360 mins by non-invasive tail-cuff method; assay type: functional; settings: Artery, 6 h
How it was run: (§2)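 Male rats (200–250 g), uninephrectomized under pentobarbital (50 mg/kg i.p.); one week later DOCA s.c. 30–50 mg/kg/week, with 1% w/v NaCl in drinking water. Groups of six, trained in restrainer, tail warmed at 33–34 °C. Compound in 0.5% CMC, 10 mg/kg orally. Systolic pressure read by tail-cuff before dosing and from 1 h after; three readings averaged. ANOVA.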

Rattus norvegicus [5] = assay: Antihypertensive activity in Norwegian albino rat assessed as inhibition of DOCA salt-induced diastolic blood pressure at 10 mg/kg, po after 60 mins by invasive carotid artery cannulation method; assay type: functional; settings: 1 h
How it was run: (§3)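 Male rats (200–250 g), uninephrectomized and given DOCA s.c. (30–50 mg/kg/week) with 1% NaCl drinking water. Anesthetized with pentobarbital (35 mg/kg i.p.); left carotid artery cannulated and exteriorized. After recovery and a baseline reading, compound given orally by feeding needle. Diastolic pressure recorded via transducer at 15, 30, 60, 120 and 180 min. Mean ± S.E.M.; repeated-measures ANOVA.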

Rattus norvegicus [6] = assay: Antihypertensive activity in Norwegian albino rat assessed as inhibition of DOCA salt-induced systolic blood pressure at 10 mg/kg, po after 240 mins by non-invasive tail-cuff method; assay type: functional; settings: Artery, 4 h; how it was run: as §2
Rattus norvegicus [7] = assay: Antihypertensive activity in Norwegian albino rat assessed as inhibition of DOCA salt-induced diastolic blood pressure at 10 mg/kg, po after 30 mins by invasive carotid artery cannulation method; assay type: functional; settings: 0.5 h; how it was run: as §3
Rattus norvegicus [8] = assay: Antihypertensive activity in Norwegian albino rat assessed as inhibition of DOCA salt-induced systolic blood pressure at 10 mg/kg, po after 60 mins by non-invasive tail-cuff method; assay type: functional; settings: Artery, 1 h; how it was run: as §2
Rattus norvegicus [9] = assay: Antihypertensive activity in Norwegian albino rat assessed as inhibition of DOCA salt-induced systolic blood pressure at 10 mg/kg, po after 180 mins by non-invasive tail-cuff method; assay type: functional; settings: Artery, 3 h; how it was run: as §2
Rattus norvegicus [10] = assay: Antihypertensive activity in Norwegian albino rat assessed as inhibition of DOCA salt-induced diastolic blood pressure at 10 mg/kg, po after 240 mins by invasive carotid artery cannulation method; assay type: functional; settings: 4 h
Rattus norvegicus [11] = assay: Antihypertensive activity in Norwegian albino rat assessed as inhibition of DOCA salt-induced systolic blood pressure at 10 mg/kg, po after 300 mins by non-invasive tail-cuff method; assay type: functional; settings: Artery, 5 h; how it was run: as §2
Rattus norvegicus [12] = assay: Antihypertensive activity in Norwegian albino rat assessed as inhibition of DOCA salt-induced systolic blood pressure at 10 mg/kg, po after 30 mins by non-invasive tail-cuff method; assay type: functional; settings: Artery, 0.5 h
Rattus norvegicus [13] = assay: Antihypertensive activity in Norwegian albino rat assessed as inhibition of DOCA salt-induced diastolic blood pressure at 10 mg/kg, po after 120 mins by invasive carotid artery cannulation method; assay type: functional; settings: 2 h; how it was run: as §3
Rattus norvegicus [14] = assay: Antihypertensive activity in Norwegian albino rat assessed as inhibition of DOCA salt-induced diastolic blood pressure at 10 mg/kg, po after 15 mins by invasive carotid artery cannulation method; assay type: functional; settings: 0.25 h; how it was run: as §3
Rattus norvegicus [15] = assay: Antihypertensive activity in Norwegian albino rat assessed as inhibition of DOCA salt-induced diastolic blood pressure at 10 mg/kg, po after 180 mins by invasive carotid artery cannulation method; assay type: functional; settings: 3 h; how it was run: as §3
Rattus norvegicus [16] = assay: Antihypertensive activity in Norwegian albino rat assessed as inhibition of DOCA salt-induced systolic blood pressure at 10 mg/kg, po after 420 mins by non-invasive tail-cuff method; assay type: functional; settings: Artery, 7 h; how it was run: as §2
Mus musculus = assay: Analgesic activity against acetic acid-induced writhing in Swiss albino mouse assessed as protection at 20 mg/kg, po; assay type: functional
How it was run: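 Swiss albino mice (25–30 g), six per group, habituated 30 min individually in the test cage. Compound in 1% CMC given p.o. at 20 mg/kg. 1 h later, acetic acid injected i.p.; writhes (arching of back, body elongation, hind-limb extension) counted 5–15 min after injection. % inhibition = (n−n′)/n×100, where n and n′ are mean writhes in control and test.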

Rattus norvegicus [17] = assay: Antihypertensive activity in Norwegian albino rat assessed as inhibition of DOCA salt-induced systolic blood pressure at 10 mg/kg, po after 120 mins by non-invasive tail-cuff method; assay type: functional; settings: Artery, 2 h; how it was run: as §2
Rattus norvegicus [18] = assay: Antiinflammatory activity in Norwegian albino rat assessed as inhibition of carrageenan-induced paw edema at 100 mg/kg, po after administered 60 mins prior to carrageenan-challenge measured after 3 hrs; assay type: functional; how it was run: as §1
Rattus norvegicus [19] = assay: Antiinflammatory activity in Norwegian albino rat assessed as inhibition of carrageenan-induced paw edema at 100 mg/kg, po after administered 60 mins prior to carrageenan-challenge measured after 5 hrs; assay type: functional; how it was run: as §1
Rattus norvegicus [20] = assay: Antihypertensive activity in Norwegian albino rat assessed as inhibition of DOCA salt-induced systolic blood pressure at 10 mg/kg, po after 480 mins by non-invasive tail-cuff method; assay type: functional; settings: Artery, 8 h; how it was run: as §2

| Compound | inhibition in vivo at 10 mg/kg (Rattus norvegicus [1]) | inhibition in vivo at 100 mg/kg (Rattus norvegicus [2]) | UI (Rattus norvegicus [3]) | inhibition in vivo at 10 mg/kg (Rattus norvegicus [4]) | inhibition in vivo at 10 mg/kg (Rattus norvegicus [5]) | inhibition in vivo at 10 mg/kg (Rattus norvegicus [6]) | inhibition in vivo at 10 mg/kg (Rattus norvegicus [7]) | inhibition in vivo at 10 mg/kg (Rattus norvegicus [8]) | inhibition in vivo at 10 mg/kg (Rattus norvegicus [9]) | inhibition in vivo at 10 mg/kg (Rattus norvegicus [10]) | inhibition in vivo at 10 mg/kg (Rattus norvegicus [11]) | inhibition in vivo at 10 mg/kg (Rattus norvegicus [12]) | inhibition in vivo at 10 mg/kg (Rattus norvegicus [13]) | inhibition in vivo at 10 mg/kg (Rattus norvegicus [14]) | inhibition in vivo at 10 mg/kg (Rattus norvegicus [16]) | Activity (Mus musculus) | inhibition in vivo at 10 mg/kg (Rattus norvegicus [17]) | inhibition in vivo at 100 mg/kg (Rattus norvegicus [18]) | inhibition in vivo at 100 mg/kg (Rattus norvegicus [19]) | inhibition in vivo at 10 mg/kg (Rattus norvegicus [20]) | also measured |
| --- | --- | --- | --- | --- | --- | --- | --- | --- | --- | --- | --- | --- | --- | --- | --- | --- | --- | --- | --- | --- | --- |
| CCOC(=O)C1=C(C)NC(OC)N(CC(=O)c2ccc(Cl)cc2)C1c1ccc(Cl)cc1 (centres undefined) | 0.27% | 39.8% | 0.2 | 39.8% | 23.3% | 35.5% | 8.92% | 12.7% | 28.2% | 46.3% | 37.4% | 6.45% | 30.6% | 1.84% | 44% | 37.33% | 19.6% | 41% | 42% | 44.2% | inhibition in vivo at 10 mg/kg (Rattus norvegicus [15]): 38.1% |
| COC(=O)C1=C(C)NC(C)=C(C(=O)OC)C1c1ccccc1[N+](=O)[O-] [NIFEDIPINE] | 1.29% | – | – | 44.5% | 23.6% | 35.5% | 11.7% | 12.9% | 25% | 48.4% | 44.2% | 4.44% | 30.8% | 2.51% | 45.5% | – | 19.7% | – | – | 46.6% | inhibition in vivo at 10 mg/kg (Rattus norvegicus [15]): 39.4% |
| CCOC(=O)C1=C(C)NC(OC)N(CC(=O)c2ccccc2)C1c1ccc(Cl)cc1 (centres undefined) | 0.91% | 39.8% | 0.45 | 29.7% | – | 25.6% | – | 15.2% | 22.9% | – | 28.4% | 1.87% | – | – | 32.1% | 37.87% | 20.5% | 41% | 42% | 35.6% | – |
| COc1ccc2c(c1)c(CC(=O)O)c(C)n2C(=O)c1ccc(Cl)cc1 [INDOMETHACIN] | – | 46.4% | – | – | – | – | – | – | – | – | – | – | – | – | – | – | – | 51.8% | 52.6% | – | – |
| CC(C)Cc1ccc(C(C)C(=O)O)cc1 (centres undefined) [IBUPROFEN] | – | – | 1.97 | – | – | – | – | – | – | – | – | – | – | – | – | 62.55% | – | – | – | – | – |
| CCOC(=O)C1=C(C)NC(OC)N(CC(=O)c2ccccc2)C1c1ccc(O)cc1 (centres undefined) | 0.59% | 39.8% | 0.18 | 31.4% | – | 27.8% | – | 15.2% | 23% | – | 28.5% | 1.87% | – | – | 33% | 40.33% | 21.8% | 40.9% | 42% | 35.5% | – |
| CCOC(=O)C1=C(C)NC(OC)N(CC(=O)c2ccccc2)C1c1ccccc1 (centres undefined) | 0.59% | 39.8% | 0.16 | 28.7% | – | 23.3% | – | 13% | 21.6% | – | 26.3% | 1.43% | – | – | 29.4% | 40.14% | 19.6% | 41% | 42% | 31% | – |
| CCOC(=O)C1=C(C)NC(OC)N(CC(=O)c2ccccc2)C1c1ccc(C)cc1 (centres undefined) | 0.59% | 37.8% | – | 42% | 23.1% | 36.8% | 9.79% | 13.7% | 28% | 48.7% | 38.3% | 1.87% | 30.6% | 2.2% | 44% | – | 17.4% | 37.9% | 38.9% | 45.5% | inhibition in vivo at 10 mg/kg (Rattus norvegicus [15]): 35.5% |
| CCOC(=O)C1=C(C)NC(OC)N(CC(=O)c2ccc(OC)cc2)C1c1ccc(O)cc1 (centres undefined) | 0.27% | 37.6% | – | 28% | – | 23.3% | – | 12.7% | 21.6% | – | 26.3% | 1.43% | – | – | 29.4% | – | 19.6% | 38.2% | 39.9% | 31% | – |
